The subject of one series is 3T3-L1 (Mus musculus). The series is described as follows: Induction of 2-NBDG uptake in mouse 3T3-L1 adipocyte cells at 5 uM after 24 hrs measured after 30 mins of 2-NBDG by fluorescence assay.
Series [1] concerns the target T1, Tyrosine-protein phosphatase non-receptor type 1 (Homo sapiens, UniProt P18031).
T1 sequence (P18031 whole entry): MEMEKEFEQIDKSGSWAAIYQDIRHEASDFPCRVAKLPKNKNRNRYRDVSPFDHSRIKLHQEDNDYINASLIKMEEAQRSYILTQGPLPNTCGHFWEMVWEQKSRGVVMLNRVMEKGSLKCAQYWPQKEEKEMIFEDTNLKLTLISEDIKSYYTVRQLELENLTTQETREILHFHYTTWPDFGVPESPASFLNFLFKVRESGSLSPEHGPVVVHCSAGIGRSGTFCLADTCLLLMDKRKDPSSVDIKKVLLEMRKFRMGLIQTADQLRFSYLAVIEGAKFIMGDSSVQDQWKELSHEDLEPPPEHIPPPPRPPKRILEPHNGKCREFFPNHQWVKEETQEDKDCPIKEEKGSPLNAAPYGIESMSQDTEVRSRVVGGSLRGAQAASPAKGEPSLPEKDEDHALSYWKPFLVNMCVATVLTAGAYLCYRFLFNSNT
Description: Mixed-competitive inhibition of human recombinant PTP1B using p-nitrophenylphosphate as substrate by Lineweaver-Burk plot analysis.

Series [2] addresses T1, Tyrosine-protein phosphatase non-receptor type 1. The series is described as follows: Inhibition of human recombinant PTP1B using p-nitrophenylphosphate as substrate. The procedure, abridged: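 Human recombinant PTP1B in 50 mM citrate pH 6.0, 0.1 M NaCl, 1 mM EDTA, 1 mM DTT, ± sample, preincubated 10 min at 37 °C. Substrate 2 mM p-NPP, then 20 min at 20 °C, stopped with NaOH, A405. Blank without enzyme corrects for non-enzymatic hydrolysis. IC50 by regression, mean ± SD of three replicates.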

A short description of series [3]: Cytotoxicity against mouse NIH/3T3 cells at 50 uM after 48 hrs by MTT assay. Particulars: nih3t3, 48 h. On the technique in general: Formazan colour is commonly taken as a measure of viable cells.
The target of series [4] is T1, Tyrosine-protein phosphatase non-receptor type 1. The series is described as follows: Uncompetitive inhibition of human recombinant PTP1B using p-nitrophenylphosphate as substrate by Lineweaver-Burk plot analysis.
Series [5] shares this target. Description: Noncompetitive inhibition of human recombinant PTP1B using p-nitrophenylphosphate as substrate by Lineweaver-Burk plot analysis.

Values joined by “and” are separate entries in the source; they are usually repeats but may differ in a detail not shown here. Equal entries are not always repeated. Active and inactive are the calls of the source. The calls are words filed in the database; no cut-off is given here.

Usually Ki stands for the equilibrium dissociation constant of an inhibitor or competing ligand from its target. Usually IC50 stands for the concentration that gives 50% inhibition. Turning to `COc1ccc(C(=C2C=CC(=O)C=C2)c2c(-c3ccc(O)cc3)ccc(CO)c2C#Cc2ccc(O)cc2)cc1`, the result in the series on 3T3-L1 (Mus musculus) was Active. Besides, in series [1], the inhibitory constant (Ki) was determined as 8.9 µM. Moreover, the IC50 in series [2] was determined as 11.5 µM.
For `COCc1ccc(-c2ccc(O)cc2O)c(C(O)(c2ccc(O)cc2)c2ccc(O)cc2)c1C#Cc1ccc(O)cc1`, in the series with 3T3-L1 (Mus musculus), the outcome was Active. Besides, the Activity result in series [3] is recorded as “Non-toxic”. The IC50 in series [2] was determined as 19.4 µM. In series [4], the Ki amounted to 15.1 µM.
As for `O=C(O)c1nnc(-c2ccc(-c3ccccc3)cc2)o1`, the IC50 in series [2] was 0.7 µM.
As to `O=C1C=CC(=C(c2ccc(O)cc2)c2c(-c3ccc(O)cc3)ccc(CO)c2C#Cc2ccc(O)cc2)C=C1`, the result with 3T3-L1 (Mus musculus) was Active. Also, the Activity entry in series [3] is listed as “Non-toxic”. Besides, in series [1], the inhibition constant Ki was 3 µM and 13.9 µM. Besides, in series [2], the IC50 was 4.6 µM and 15.9 µM.
Regarding `OCc1ccc(-c2ccc(O)cc2O)c(C(O)(c2ccc(O)cc2)c2ccc(O)cc2)c1C#Cc1ccc(O)cc1`, the result in the series with 3T3-L1 (Mus musculus) was Active. For the same molecule, in series [3], the Activity result is reported as “Non-toxic”. Moreover, the IC50 in series [2] came to 21.6 µM. In series [5], the inhibitory constant (Ki) was 10.3 µM.

Source of the values: ChEMBL document CHEMBL3392973, “Insulin-mimetic selaginellins from Selaginella tamariscina with protein tyrosine phosphatase 1B (PTP1B) inhibitory activity” (J Nat Prod, 2015).
